Test results: ChEMBL document CHEMBL2434944, “Novel acetamidothiazole derivatives: synthesis and in vitro anticancer evaluation” (Eur J Med Chem, 2013)

Tests used:
ACHN = experiment: Growth inhibition of human ACHN cells assessed as cell growth at 10^-5 M after 48 hrs by sulforhodamine B assay relative to control; type: functional; settings: read-out: Activity
Method in brief: (§1)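 NCI-60 single-dose screen at 10^-5 M. Cells grown in RPMI 1640 with 5% FBS and 2 mM L-glutamine, plated at 5,000–40,000 cells/well according to doubling time, and preincubated 24 h at 37°C, 5% CO2. Compound dissolved in DMSO and added. Exposure 48 h. Adherent cells fixed with cold TCA (10% final), suspension cells with 16% final TCA. Read-out is 0.4% SRB staining, dye solubilised in 10 mM Tris, absorbance at 515 nm. Percent growth is calculated against the time-zero plate and untreated control.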

A498 = experiment: Growth inhibition of human A498 cells assessed as cell growth at 10^-5 M after 48 hrs by sulforhodamine B assay relative to control; type: functional; settings: A498, 48 h, read-out: Activity; method in brief: as §1
[1] = Growth inhibition of human NCI-ADR-RES cells assessed as cell growth at 10^-5 M after 48 hrs by sulforhodamine B assay relative to control; type: functional; settings: read-out: Activity; method in brief: as §1
OVCAR-4 = experiment: Growth inhibition of human OVCAR4 cells assessed as cell growth at 10^-5 M after 48 hrs by sulforhodamine B assay relative to control; type: functional; settings: OVCAR-4, 48 h, read-out: Activity; method in brief: as §1
SK-MEL-5 = experiment: Growth inhibition of human SK-MEL-5 cells assessed as cell growth at 10^-5 M after 48 hrs by sulforhodamine B assay relative to control; type: functional; settings: SK-MEL-5, 48 h, read-out: Activity; method in brief: as §1
SK-MEL-28 = experiment: Growth inhibition of human SK-MEL-28 cells assessed as cell growth at 10^-5 M after 48 hrs by sulforhodamine B assay relative to control; type: functional; settings: SK-MEL-28, 48 h, read-out: Activity; method in brief: as §1
SNB-19 = experiment: Growth inhibition of human SNB19 cells assessed as cell growth at 10^-5 M after 48 hrs by sulforhodamine B assay relative to control; type: functional; settings: SNB-19, 48 h, read-out: Activity; method in brief: as §1
SF-268 = experiment: Growth inhibition of human SF268 cells assessed as cell growth at 10^-5 M after 48 hrs by sulforhodamine B assay relative to control; type: functional; settings: SF-268, 48 h, read-out: Activity; method in brief: as §1
HT-29 = experiment: Growth inhibition of human HT-29 cells assessed as cell growth at 10^-5 M after 48 hrs by sulforhodamine B assay relative to control; type: functional; settings: HT-29, 48 h, read-out: Activity; method in brief: as §1
HCT-15 = experiment: Growth inhibition of human HCT15 cells assessed as cell growth at 10^-5 M after 48 hrs by sulforhodamine B assay relative to control; type: functional; settings: HCT-15, 48 h, read-out: Activity; method in brief: as §1
[2] = Growth inhibition of human HCC2998 cells assessed as cell growth at 10^-5 M after 48 hrs by sulforhodamine B assay relative to control; type: functional; settings: HCC 2998, 48 h, read-out: Activity; method in brief: as §1
HOP-62 = experiment: Growth inhibition of human HOP62 cells assessed as cell growth at 10^-5 M after 48 hrs by sulforhodamine B assay relative to control; type: functional; settings: HOP-62, 48 h, read-out: Activity; method in brief: as §1
RPMI-8226 = experiment: Growth inhibition of human RPMI8226 cells assessed as cell growth at 10^-5 M after 48 hrs by sulforhodamine B assay relative to control; type: functional; settings: RPMI-8226, 48 h, read-out: Activity; method in brief: as §1
[3] = molecular target: T1, Leukotriene A-4 hydrolase (Homo sapiens, UniProt P09960); experiment: Inhibition of human leukotriene A-4 hydrolase
T1 sequence (P09960 whole entry): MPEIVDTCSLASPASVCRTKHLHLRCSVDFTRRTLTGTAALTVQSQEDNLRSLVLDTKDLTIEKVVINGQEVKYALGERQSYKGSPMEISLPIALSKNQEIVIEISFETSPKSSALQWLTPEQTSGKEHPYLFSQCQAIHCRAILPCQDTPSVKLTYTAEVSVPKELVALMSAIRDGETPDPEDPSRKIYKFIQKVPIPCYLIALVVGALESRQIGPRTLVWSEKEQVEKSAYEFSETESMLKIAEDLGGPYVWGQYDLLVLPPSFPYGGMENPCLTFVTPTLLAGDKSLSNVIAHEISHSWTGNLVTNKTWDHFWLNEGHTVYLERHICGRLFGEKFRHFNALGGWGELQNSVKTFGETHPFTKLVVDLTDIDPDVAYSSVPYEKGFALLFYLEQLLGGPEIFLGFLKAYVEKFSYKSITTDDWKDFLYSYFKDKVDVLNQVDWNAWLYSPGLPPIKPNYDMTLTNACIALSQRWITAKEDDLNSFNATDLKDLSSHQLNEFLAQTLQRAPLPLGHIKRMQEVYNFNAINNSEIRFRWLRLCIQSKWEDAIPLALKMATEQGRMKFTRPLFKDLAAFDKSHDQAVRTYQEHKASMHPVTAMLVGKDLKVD

Thymidylate synthase = Thymidylate synthase (Homo sapiens, UniProt P04818); experiment: Inhibition of human thymidylate synthase
Cathepsin K = molecular target: T2, Cathepsin K (Homo sapiens, UniProt P43235); experiment: Inhibition of human cathepsin K
T2 sequence (P43235 whole entry): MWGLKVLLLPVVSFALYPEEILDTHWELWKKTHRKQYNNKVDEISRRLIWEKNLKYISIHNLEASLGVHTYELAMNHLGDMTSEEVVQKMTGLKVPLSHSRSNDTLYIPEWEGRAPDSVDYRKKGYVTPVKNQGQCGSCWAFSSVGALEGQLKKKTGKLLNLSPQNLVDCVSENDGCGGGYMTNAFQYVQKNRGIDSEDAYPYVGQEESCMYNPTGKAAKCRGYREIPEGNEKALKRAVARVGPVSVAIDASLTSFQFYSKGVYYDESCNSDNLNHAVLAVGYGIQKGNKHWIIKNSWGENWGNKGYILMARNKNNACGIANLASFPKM

T47D = experiment: Growth inhibition of human T47D cells assessed as cell growth at 10^-5 M after 48 hrs by sulforhodamine B assay relative to control; type: functional; settings: read-out: Activity
Method in brief: (§2)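 NCI-60 single-dose screen, 10^-5 M final. Cells grown in RPMI 1640 with 5% FBS and 2 mM L-glutamine, seeded at 5,000–40,000 cells/well by doubling time. Preincubated 24 h at 37°C, 5% CO2. Compound in DMSO, diluted in medium with gentamicin, then 48 h exposure. Fixed with cold TCA, SRB stained, A515 read. Percent growth vs untreated control, time-zero plate corrected.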

BT-549 = experiment: Growth inhibition of human BT549 cells assessed as cell growth at 10^-5 M after 48 hrs by sulforhodamine B assay relative to control; type: functional; settings: BT-549, 48 h, read-out: Activity; method in brief: as §1
[4] = Growth inhibition of human Hs 578T cells assessed as cell growth at 10^-5 M after 48 hrs by sulforhodamine B assay relative to control; type: functional; settings: read-out: Activity; method in brief: as §1
PC-3 = experiment: Growth inhibition of human PC3 cells assessed as cell growth at 10^-5 M after 48 hrs by sulforhodamine B assay relative to control; type: functional; settings: PC-3, 48 h, read-out: Activity; method in brief: as §1
UO-31 = experiment: Growth inhibition of human UO31 cells assessed as cell growth at 10^-5 M after 48 hrs by sulforhodamine B assay relative to control; type: functional; settings: UO-31, 48 h, read-out: Activity; method in brief: as §2

Thymidylate synthase, sequence (P04818 whole entry): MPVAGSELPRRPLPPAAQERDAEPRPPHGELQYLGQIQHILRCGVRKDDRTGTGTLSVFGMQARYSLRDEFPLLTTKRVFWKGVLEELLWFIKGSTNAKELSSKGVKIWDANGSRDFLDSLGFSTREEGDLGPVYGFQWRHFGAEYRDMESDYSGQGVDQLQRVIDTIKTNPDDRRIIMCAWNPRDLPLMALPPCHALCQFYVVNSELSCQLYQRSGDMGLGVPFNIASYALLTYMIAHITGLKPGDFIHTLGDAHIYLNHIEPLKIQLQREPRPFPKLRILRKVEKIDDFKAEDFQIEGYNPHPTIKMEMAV

Row | SMILES | growth at 10 µM (ACHN) [%] | growth at 10 µM (A498) [%] | growth at 10 µM [1] [%] | growth at 10 µM (OVCAR-4) [%] | growth at 10 µM (SK-MEL-5) [%] | growth at 10 µM (SK-MEL-28) [%] | growth at 10 µM (SNB-19) [%] | growth at 10 µM (SF-268) [%] | growth at 10 µM (HT-29) [%] | growth at 10 µM (HCT-15) [%] | growth at 10 µM [2] [%] | growth at 10 µM (HOP-62) [%] | growth at 10 µM (RPMI-8226) [%] | Ki [3] [µM] | Ki (Thymidylate synthase) [µM] | Ki (Cathepsin K) [µM] | growth at 10 µM (T47D) [%] | growth at 10 µM (BT-549) [%] | growth at 10 µM [4] [%] | growth at 10 µM (PC-3) [%] | other results
1 | Cc1ccc(-c2csc(=N)n2CC(=O)N2CCOCC2)cc1 | 97.5 | 95.1 | 94.4 | 102 | 98.2 | 108 | 106 | 101 | 109 | 98.1 | 98.9 | 112 | 92.8 | 3.56 | 4.06 | 51.2 | 97.4 | 99.3 | 118 | 78.9 | growth at 10 µM (UO-31): 95.3%
2 | CN1CCN(C(=O)Cn2c(-c3ccccc3)csc2=N)CC1 | 81.2 | 92.6 | 92.6 | 88.4 | 88.2 | 100 | 93.7 | 96.2 | 83.8 | 87.6 | 101 | 88.9 | 92.5 | 0.629 | 1.14 | 6.22 | 78 | 92.6 | 88.2 | 82.1 | growth at 10 µM (UO-31): 78.8%
3 | N=c1scc(-c2ccccc2)n1CC(=O)N1CCOCC1 | 88 | 117 | 105 | 97.3 | 95.5 | 112 | 98.3 | 104 | 106 | 99.2 | 104 | 90 | 95.4 | 8.65 | 6.22 | 49.8 | 88.8 | 103 | 101 | 81.3 | growth at 10 µM (UO-31): 58%
4 | N=c1scc(-c2ccc(Cl)cc2)n1CC(=O)N1CCOCC1 | 99.4 | 75.5 | 98.3 | 82.2 | 96.5 | 97.1 | 91.2 | 102 | 94.2 | 89.9 | 99.9 | 98.5 | 78.7 | 1.06 | 3.73 | 44.9 | 69.7 | 95.5 | 105 | 79.2 | growth at 10 µM (UO-31): 86.1%
